Data: ChEMBL document CHEMBL1212914, “A novel water-soluble gossypol derivative increases chemotherapeutic sensitivity and promotes growth inhibition in colon cancer” (J Med Chem, 2010)
One block for each molecule: values may come before it. The source made the active and inactive calls. The calls are words filed in the database; no cut-off is given here.

Tests used:
CT26 [1] = assay: Induction of apoptosis in mouse CT26 cells assessed as reduction of Bcl-xL protein level at 5 to 10 uM after 24 hrs by immunoblotting; assay type: functional, cell-based
Method in brief: (§1)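 CT26 cells were exposed to 5 or 10 μM for the indicated times, with DMSO as control. Lysates were run on 10% SDS-PAGE and transferred to nitrocellulose. Blots were probed overnight at 4 °C for Bcl-2 and Bcl-xL, with β-actin as loading control, and detected by HRP chemiluminescence. Experiments were repeated three times.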

CT26 [2] = assay: Induction of apoptosis in mouse CT26 cells assessed as reduction of Bcl-2 mRNA level at 10 uM after 24 hrs by RT-PCR analysis; assay type: functional, cell-based
CT26 [3] = assay: Induction of apoptosis in mouse CT26 cells assessed as reduction of Bcl-xL mRNA level at 10 uM after 24 hrs by RT-PCR analysis; assay type: functional, cell-based
CT26 [4] = assay: Induction of apoptosis in mouse CT26 cells assessed as inhibition of Bcl-2-Bax interaction at 20 uM after 24 hrs by immunoprecipitation analysis; assay type: functional, cell-based
Method in brief: (§2)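 CT26 cells were treated for 24 h, with DMSO as control, then lysed in Triton X-100 buffer for 30 min at 4 °C. Lysates were immunoprecipitated overnight at 4 °C with anti-Bcl-2 or anti-Bcl-xL antibody plus protein A-agarose. Eluates were western-blotted for Bax (Bcl-2 pulldown) or Bim (Bcl-xL pulldown).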

CT26 [5] = assay: Induction of apoptosis in mouse CT26 cells assessed as inhibition of Bcl-xL-Bim interaction at 20 uM after 24 hrs by immunoprecipitation analysis; assay type: functional, cell-based; method in brief: as §2
CT26 [6] = assay: Antitumor activity against mouse CT26 cells xenografted in BALB/c mouse assessed as decrease of tumor volume at 10 umol/kg, po for 12 consecutive days; assay type: functional, organism-based
Method in brief: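 Male BALB/c mice (6-8 weeks) received 5 × 10^5 CT26 cells subcutaneously in the right flank. At 60 mm3, tumor-bearing mice were randomized (n = 4 per group) and dosed by gavage at 10 μmol/kg daily for 12 days in 10% ethanol, with vehicle as control. Tumors were measured every 2 days by caliper; volume = length × width × width × π/6.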

Mus musculus [7] = assay: Toxicity in BALB/c mouse assessed as weight loss at 120 umol/kg, po administered daily once for 12 days; assay type: organism-based; conditions: in vivo, 288 h
Method in brief: (§3)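 Male BALB/c mice aged 6-8 weeks, n = 6 per group, received 120 μmol/kg by gavage once daily for 12 days in 10% ethanol, with 10% ethanol alone as the control. Survival was followed over time, and mice were weighed at day 12 and then sacrificed. Small intestine was paraffin-embedded, cut into 5 μm sections, H&E-stained and examined by light microscopy. Student's t test was used.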

Mus musculus [8] = assay: Toxicity in BALB/c mouse assessed as induction of small intestine damage at 120 umol/kg, po administered daily once for 12 days; assay type: organism-based; conditions: in vivo, 288 h; method in brief: as §3
A549 = assay: Cytotoxicity against human A549 cells after 72 hrs by MTT assay; assay type: functional, cell-based; conditions: A549, 72 h
Method in brief: (§4)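 Compounds dissolved in DMSO; cells seeded at 5 × 10^3 per well and treated after adherence with a range of concentrations for 72 h, with DMSO as negative control. MTT was added for 4 h at 37 °C in the dark, formazan dissolved in DMSO, and absorbance read. IC50 (μM) was calculated as the mean of three independent experiments.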

MDA-MB-435 = assay: Cytotoxicity against human MDA-MB-435 cells after 72 hrs by MTT assay; assay type: functional, cell-based; conditions: Homo sapiens, MDA-MB-435, 72 h; method in brief: as §4
MCF7 = assay: Cytotoxicity against human MCF7 cells after 72 hrs by MTT assay; assay type: functional, cell-based; conditions: Homo sapiens, MCF7, 72 h; method in brief: as §4
SW-620 = assay: Cytotoxicity against human SW620 cells after 72 hrs by MTT assay; assay type: functional, cell-based; conditions: Homo sapiens, SW-620, 72 h; method in brief: as §4
HCT-116 = assay: Cytotoxicity against human HCT116 cells after 72 hrs by MTT assay; assay type: functional, cell-based; conditions: Homo sapiens, HCT-116, 72 h; method in brief: as §4
B16-F10 = assay: Cytotoxicity against mouse B16F10 cells after 72 hrs by MTT assay; assay type: functional, cell-based; conditions: Mus musculus, B16-F10, 72 h; method in brief: as §4
PC-3 = assay: Cytotoxicity against human PC3 cells after 72 hrs by MTT assay; assay type: functional, cell-based; conditions: Homo sapiens, PC-3, 72 h; method in brief: as §4
4T1 = assay: Cytotoxicity against mouse 4T1 cells after 72 hrs by MTT assay; assay type: functional, cell-based; conditions: Mus musculus, 4T1, 72 h; method in brief: as §4
CT26 [9] = assay: Cytotoxicity against mouse CT26 cells after 72 hrs by MTT assay; assay type: functional, cell-based; conditions: Mus musculus, CT26, 72 h; method in brief: as §4
[10] = Solubility of the compound in 100 gram of water; assay type: physicochemical; conditions: buffer
Method in brief: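 Water solubility was measured at 37 °C as the mass of compound dissolving in 100 g of H2O.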

[11] = Chemical stability of the compound in phosphate buffered saline at pH 7.2 to 7.4 after 30 mins; assay type: physicochemical; conditions: buffer, pH 7.2, 0.5 h
Method in brief: (§5)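 The compound was incubated for 30 min in PBS (pH 7.2-7.4) or in human or mouse serum, and the amount remaining was analyzed by HPLC.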

Serum [12] = assay: Metabolic stability of the compound in human serum after 30 mins; assay type: ADME, cell-free; conditions: 0.5 h; method in brief: as §5
Serum [13] = assay: Metabolic stability of the compound in mouse serum after 30 mins; assay type: ADME, cell-free; conditions: 0.5 h; method in brief: as §5
CT26 [14] = assay: Cytotoxicity against mouse CT26 cells assessed as cell viability at 20 uM after 24 hrs by […]; assay type: functional; conditions: CT26, 24 h, read-out: Activity
Method in brief: (§6)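 CT26 cells were seeded at 2 × 10^3 per well and, after adherence, exposed to 2, 5, 10 or 20 μM for up to 120 h. Viability was read with a Cell Titer 96 Aqueous One Solution proliferation kit rather than MTT.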

CT26 [15] = assay: Cytotoxicity against mouse CT26 cells assessed as cell viability at 20 uM after 48 hrs […]; assay type: functional; conditions: CT26, 48 h, read-out: Activity; method in brief: as §6
CT26 [16] = assay: Cytotoxicity against mouse CT26 cells assessed as complete cell death at 20 uM after 72 hrs by […]; assay type: functional, cell-based; method in brief: as §6
CT26 [17] = assay: Cytotoxicity against mouse CT26 cells at 5 to 10 uM after 24 hrs by […]; assay type: functional, cell-based; method in brief: as §6
CT26 [18] = assay: Cytotoxicity against mouse CT26 cells assessed as cell viability at 2 uM after 120 hrs by […]; assay type: functional; conditions: CT26, 120 h, read-out: Activity; method in brief: as §6
CT26 [19] = assay: Cytotoxicity against mouse CT26 cells at 2 to 20 uM by […]; assay type: functional, cell-based; conditions: TDE = time-dependent effect; method in brief: as §6
CT26 [20] = assay: Induction of apoptosis in mouse CT26 cells at 5 to 10 uM by TUNEL assay; assay type: functional, cell-based; conditions: TDE = time-dependent effect
Method in brief: (§7)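 After treatment at various concentrations and times, CT26 cells were PBS-washed and fixed in 4% paraformaldehyde for 1 h at room temperature. They were permeabilized for 2 min on ice, then incubated with TUNEL reaction mixture for 1 h at 37 °C in the dark and counterstained with DAPI. TUNEL-positive cells were counted by fluorescence microscopy in five random fields and averaged; DMSO served as control.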

CT26 [21] = assay: Induction of apoptosis in mouse CT26 cells after 24 to 72 hrs by TUNEL assay; assay type: functional, cell-based; method in brief: as §7
CT26 [22] = assay: Induction of apoptosis in mouse CT26 cells assessed as reduction of Bcl-2 protein level at 5 to 10 uM after 24 hrs by immunoblotting; assay type: functional, cell-based; method in brief: as §1
MCF-7 (Homo sapiens) = assay: Cytotoxicity against human MCF-7 cells after 72 hrs by MTT assay; conditions: MCF-7, 72 h

- solubility [10]: 9.25 g
- Stability [11]: Stable
- Stability (Serum [12]): Stable
- Stability (Serum [13]): Stable
SMILES: CC1=C(C2=C(C)C(=O)c3c(c(/C=N/[C@@H]4C(=O)N5[C@@H]4SC(C)(C)[C@@H]5C(=O)[O-])c(O)c(O)c3C(C)C)C2=O)C(=O)c2c(/C=N/[C@@H]3C(=O)N4[C@@H]3SC(C)(C)[C@@H]4C(=O)[O-])c(O)c(O)c(C(C)C)c2C1=O.[Na+].[Na+]
- Activity (CT26 [1]): Active
- Activity (CT26 [2]): inactive
- Activity (CT26 [3]): inactive
- Activity (CT26 [4]): Active
- Activity (CT26 [5]): Active
- Activity (CT26 [6]): Active
- Activity (Mus musculus [7]): Non-toxic
- Activity (Mus musculus [8]): Non-toxic
- IC50 (A549): 8.77 µM
- IC50 (MDA-MB-435): > 40 µM
- IC50 (MCF7): 29.1 µM
- IC50 (SW-620): 6.56 µM
- IC50 (HCT-116): 17.4 µM
- IC50 (B16-F10): 11.1 µM
- IC50 (PC-3): 29.5 µM
- IC50 (4T1): 28.2 µM
- IC50 (CT26 [9]): 6.59 µM
- viability at 20 µM (CT26 [14]): 80%
- viability at 20 µM (CT26 [15]): 60%
- Activity (CT26 [16]): Active
- Activity (CT26 [17]): Active
- viability at 2 µM (CT26 [18]): > 90%
- Activity (CT26 [19]): tde
- Activity (CT26 [20]): tde
- Activity (CT26 [21]): Dose-dependent effect
- Activity (CT26 [22]): Active

SMILES: CCC(C)[C@H](/N=C/c1c(O)c(O)c(C(C)C)c2cc(C)c(-c3c(C)cc4c(C(C)C)c(O)c(O)c(/C=N/[C@H](C(=O)O)C(C)CC)c4c3O)c(O)c12)C(=O)O (some centres not stated)
- IC50 (A549): 14.8 µM
- IC50 (MDA-MB-435): > 40 µM
- IC50 (MCF7): 28.5 µM
- IC50 (SW-620): 22.6 µM
- IC50 (HCT-116): 34.9 µM
- IC50 (B16-F10): 19.9 µM
- IC50 (PC-3): > 40 µM
- IC50 (4T1): > 40 µM
- IC50 (CT26 [9]): 18.4 µM

SMILES: Cc1cc2c(C(C)C)c(O)c(O)c(/C=N/[C@@H](Cc3ccccc3)C(=O)O)c2c(O)c1-c1c(C)cc2c(C(C)C)c(O)c(O)c(/C=N/[C@@H](Cc3ccccc3)C(=O)O)c2c1O
- IC50 (A549): 5.38 µM
- IC50 (MDA-MB-435): > 40 µM
- IC50 (MCF7): > 40 µM
- IC50 (HCT-116): > 40 µM
- IC50 (B16-F10): 22.4 µM
- IC50 (PC-3): 28.4 µM
- IC50 (4T1): > 40 µM
- IC50 (CT26 [9]): 7.36 µM
- IC50 (MCF-7 (Homo sapiens)): > 40 µM

SMILES: CC/C(C)=C(\NCc1c(O)c(O)c(C(C)C)c2cc(C)c(-c3c(C)cc4c(C(C)C)c(O)c(O)c(CN/C(C(=O)O)=C(/C)CC)c4c3O)c(O)c12)C(=O)O
- IC50 (A549): 13.2 µM
- IC50 (MDA-MB-435): > 40 µM
- IC50 (MCF7): 25.8 µM
- IC50 (SW-620): 11.8 µM
- IC50 (HCT-116): 23.4 µM
- IC50 (B16-F10): 20.1 µM
- IC50 (PC-3): > 40 µM
- IC50 (4T1): > 40 µM
- IC50 (CT26 [9]): 11.9 µM
